# Tests used:
# [1] = species: Homo sapiens; experiment: Evaluated for its specificity to inhibit the aggregation of human platelets induced by Collagen at concentration of 20 ug/mL; assay type: functional; details: read-out: I50
# Outline: (§1)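 Human platelet aggregation with agonist ADP 20 μM, collagen 10 or 20 μg/mL, or epinephrine 10 μM (primary and secondary phases scored separately); I50 reported.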
# [2] = species: Homo sapiens; experiment: Evaluated for its specificity to inhibit the aggregation of human platelets induced by Collagen at concentration of 10 ug/mL; assay type: functional; details: read-out: I50; outline: as §1
# [3] = species: Homo sapiens; experiment: Ability to inhibit platelet aggregation of human platelet-rich plasma (PRP) induced by 800 uM of AA-IPA (arachidonic acid); assay type: functional; details: Homo sapiens, Plasma; read-out: I50
# Outline: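 Human platelet-rich plasma; aggregation triggered by arachidonic acid at 800 μM. Test acids were also checked against ADP (20 μM)-induced aggregation. I50 taken as the concentration inhibiting aggregation.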
# [4] = species: Bos taurus; experiment: Evaluated for its specificity by inhibition of PGE-2 and arachidonic acid (substrate) biosynthesis, enzyme source is Bovine seminal Vesicles; assay type: functional
# Outline: (§2)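 Microsomal enzyme preparations from human platelet, bovine seminal vesicles or bovine aorta, given arachidonic acid or PGH2 as substrate. Products measured: TxB2, PGE2 or 6-keto-PGF1α. IC50 reported.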
# [5] = tested on: Cavia porcellus; experiment: Evaluated for the percent inhibition of arachidonate-induced hypertension resulting in decreases in blood pressure at 60 min after dosing (0.1 mg/kg iv) in anesthetized guinea pig.; assay type: functional
# Outline: (§3)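 Anesthetized guinea pig dosed iv with antagonist at 0.1 mg/kg (some at 1.0 mg/kg). Arachidonic acid 0.5 mg/kg iv given as challenge 3 or 60 min later. Airway resistance, dynamic compliance and blood pressure recorded; percent inhibition of each response.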
# [6] = molecular target: T1, Thromboxane A2 receptor (Homo sapiens, UniProt P21731); experiment: Binding affinity was determined from the inhibition of [3H]-SQ 29,548 binding to Thromboxane A2 receptor in human platelet membranes.; assay type: cell membranes
# T1 sequence (P21731 whole entry): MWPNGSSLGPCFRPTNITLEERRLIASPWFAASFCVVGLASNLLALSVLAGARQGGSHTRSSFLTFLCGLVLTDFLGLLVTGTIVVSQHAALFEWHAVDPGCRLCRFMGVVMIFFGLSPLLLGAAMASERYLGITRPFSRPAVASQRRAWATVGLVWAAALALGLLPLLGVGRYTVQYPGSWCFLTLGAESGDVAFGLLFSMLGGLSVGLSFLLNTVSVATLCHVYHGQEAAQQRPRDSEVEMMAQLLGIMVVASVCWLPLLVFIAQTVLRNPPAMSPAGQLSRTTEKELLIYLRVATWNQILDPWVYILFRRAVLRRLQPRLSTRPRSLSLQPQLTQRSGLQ
# Outline: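 Radioligand binding to human platelet membranes with [5,6-3H2]-SQ 29,548 as tracer; Kd derived from inhibition of specific binding.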
# [7] = species: Homo sapiens; experiment: Evaluated for its specificity by inhibition of PGE-2 and arachidonic acid (substrate) biosynthesis, enzyme source is human platelets.; assay type: functional; outline: as §2
# [8] = species: Bos taurus; experiment: Evaluated for its specificity by inhibition of 6-keto-PGF1-alpha and PGH-2 (substrate) biosynthesis, enzyme source is Bovine Aorta; assay type: functional; outline: as §2
# [9] = species: Bos taurus; experiment: Evaluated for its specificity by inhibition of 6-keto-PGF1-alpha and arachidonic acid (substrate) biosynthesis, enzyme source is Bovine Aorta; assay type: functional; outline: as §2
# [10] = species: Homo sapiens; experiment: Evaluated for its specificity to inhibit the aggregation of human platelets induced by Epinephrine(2 degree phase) at concentration of 10 uM; assay type: functional; details: read-out: I50; outline: as §1
# [11] = tested on: Cavia porcellus; experiment: Evaluated for the percent inhibition of arachidonate-induced hypertension resulting in decreases in blood pressure at 3 min after dosing (0.1 mg/kg iv) in anesthetized guinea pig.; assay type: functional; outline: as §3
# [12] = species: Homo sapiens; experiment: Evaluated for its specificity by inhibition of PGE-2 and PGH-2 (substrate) biosynthesis, enzyme source is human platelets.; assay type: functional; outline: as §2
# [13] = tested on: Cavia porcellus; experiment: Evaluated for the percent inhibition of arachidonate-induced air-way resistance at 3 min after dosing (0.1 mg/kg iv) in anesthetized guinea pig.; assay type: functional; outline: as §3
# [14] = species: Homo sapiens; experiment: Evaluated for its specificity to inhibit the aggregation of human platelets induced by U-46,619 at concentration of 5 uM; assay type: functional; details: read-out: I50
# Outline: (§4)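 Human PRP aggregation induced by U-46,619 (11,9-epoxymethano-PGH2, stable PGH2/TxA2 mimic) at 5 or 10 μM; I50 reported. Values are single determinations unless otherwise noted.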
# [15] = species: Homo sapiens; experiment: Evaluated for its specificity to inhibit the aggregation of human platelets induced by U-46,619 at concentration of 10 uM; assay type: functional; details: read-out: I50; outline: as §4
# [16] = tested on: Cavia porcellus; experiment: Evaluated for the percent inhibition of arachidonate-induced dynamic compliance at 3 min after dosing (0.1 mg/kg iv) in anesthetized guinea pig.; assay type: functional; outline: as §3
# [17] = species: Homo sapiens; experiment: Evaluated for its specificity to inhibit the aggregation of human platelets induced by ADP at concentration of 20 uM; assay type: functional; details: read-out: I50; outline: as §1
# [18] = species: Homo sapiens; experiment: Evaluated for its specificity to inhibit the aggregation of human platelets induced by Epinephrine(1 degree phase) at concentration of 10 uM; assay type: functional; details: read-out: I50; outline: as §1
# [19] = tested on: Cavia porcellus; experiment: Evaluated for the percent inhibition of arachidonate-induced dynamic compliance at 60 min after dosing (0.1 mg/kg iv) in anesthetized guinea pig.; assay type: functional; outline: as §3
# [20] = species: Rattus norvegicus; experiment: Evaluated for its potency Rat aorta (RA) strips in the presence of increasing concentrations; assay type: functional
# Outline: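 Rat aortic strips contracted by U-46,619 in cumulative dose-response curves, repeated with increasing antagonist concentrations; Kb from analysis of the rightward shift.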
# [21] = species: Homo sapiens; experiment: Evaluated for ability to inhibit platelet aggregation of human platelet-rich plasma (PRP) induced by 11.9-epoxymethano-PGH2.; assay type: functional; details: Homo sapiens, Plasma; read-out: I50; outline: as §4
# [22] = species: Homo sapiens; experiment: Evaluated for its specificity by inhibition of TXB2 and PGH-2 (substrate) biosynthesis, enzyme source is human platelets.; assay type: functional; outline: as §2
# [23] = tested on: Cavia porcellus; experiment: Evaluated for the percent inhibition of arachidonate-induced air-way resistance at 60 min after dosing (0.1 mg/kg iv) in anesthetized guinea pig.; assay type: functional; outline: as §3
# [24] = species: Homo sapiens; experiment: Evaluated for its specificity by inhibition of TXB2 and arachidonic acid (substrate) biosynthesis, enzyme source is human platelets.; assay type: functional; details: read-out: I50; outline: as §2
# [25] = species: Cavia porcellus; experiment: Evaluated for its potency in Guinea pig trachea (GPT) spirals in the presence of increasing concentrations; assay type: functional; details: Cavia porcellus, Trachea
# Outline: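 Guinea pig tracheal spirals contracted by U-46,619 in cumulative dose-response curves, repeated with increasing antagonist concentrations; Kb from analysis of the rightward shift.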
structure (smiles),measurement,setting,value
"CCCCCCCC(=O)NCC(=O)NCC1C2CCC(O2)C1C/C=C/CCCC(=O)O (single isomer, unassigned; (-))",IC50,[1],0.56 µM
same,IC50,[2],0.19 µM
same,IC50,[3],0.18 µM
same,IC50,[4],> 1000 µM
same,Inhibition,[5],90%
same,Kd,[6],0.0496 µM
same,IC50,[7],> 1000 µM
same,IC50,[8],> 1000 µM
same,IC50,[9],> 1000 µM
same,IC50,[10],0.04 µM
same,Inhibition,[11],195%
same,IC50,[12],> 1000 µM
same,Inhibition,[13],96%
same,IC50,[14],0.22 µM
same,IC50,[15],0.24 µM
same,Inhibition,[16],86%
same,IC50,[17],> 1000 µM
same,IC50,[18],> 1000 µM
same,Inhibition,[19],22%
same,Kb,[20],0.0088 µM
same,IC50,[21],0.24 µM
same,IC50,[22],> 1000 µM
same,Inhibition,[23],23%
same,IC50,[24],> 1000 µM
same,Kb,[25],0.003 µM

# From ChEMBL document CHEMBL1124904, “7-Oxabicyclo[2.2.1]heptyl carboxylic acids as thromboxane A2 antagonists: aza omega-chain analogues” (J Med Chem, 1990)
